# Assay results published in PMC9817006 (Journal of psychopharmacology (Oxford, England), 2022).
# What was measured:
# ICR mice = experiment: Tail-flick test; type: in vivo
# Outline: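 ICR mice (6/group) injected s.c. with test compound (0.001, 0.01, 0.1, 0.5 mg/kg) or saline; tail-flick latency tested at 5, 10, 15, 30, 60 and 120 min. Pre-treatment control latency 2–4 sec; 10 sec cutoff. %MPE = (test−control)/(10−control)×100.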
# [1] = test system: C57BL/6J mice; β2 and α6 WT and KO mice; experiment: Conditioned place preference; type: in vivo
# Outline: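 Three-chamber place conditioning in β2 and α6 WT and KO mice (C57BL/6J background, 8–10/group). Day 1: 5 min confinement to the middle chamber, then 15 min free access. Test compound (0.05 mg/kg s.c.) or vehicle given over three conditioning days, sessions 4 h apart, paired chamber randomized. Day 5: drug-free 15 min test. Score = drug-paired-side time on test day minus baseline.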
structure (smiles),measurement,setting,value
"Ic1cncc(OC[C@@H]2CCN2)c1 [5IA, 5-Iodo-A-85380]","Antinociceptive response, tail-flick test","ICR mice; 0.001 mg/kg s.c., 5 min after injection",2 ± 2 % MPE
same,"Antinociceptive response, tail-flick test","ICR mice; 0.001 mg/kg s.c., 10 min after injection",3 ± 1 % MPE
same,"Antinociceptive response, tail-flick test","ICR mice; 0.001 mg/kg s.c., 15 min after injection",3 ± 2 % MPE
same,"Antinociceptive response, tail-flick test","ICR mice; 0.001 mg/kg s.c., 30 min after injection",0 ± 0 % MPE
same,"Antinociceptive response, tail-flick test","ICR mice; 0.001 mg/kg s.c., 60 min after injection",1 ± 1 % MPE
same,"Antinociceptive response, tail-flick test","ICR mice; 0.001 mg/kg s.c., 120 min after injection",4 ± 2 % MPE
same,"Antinociceptive response, tail-flick test","ICR mice; 0.01 mg/kg s.c., 5 min after injection",1 ± 1 % MPE
same,"Antinociceptive response, tail-flick test","ICR mice; 0.01 mg/kg s.c., 10 min after injection",2 ± 1 % MPE
same,"Antinociceptive response, tail-flick test","ICR mice; 0.01 mg/kg s.c., 15 min after injection",2 ± 1 % MPE
same,"Antinociceptive response, tail-flick test","ICR mice; 0.01 mg/kg s.c., 30 min after injection",2 ± 2 % MPE
same,"Antinociceptive response, tail-flick test","ICR mice; 0.01 mg/kg s.c., 60 min after injection",1 ± 1 % MPE
same,"Antinociceptive response, tail-flick test","ICR mice; 0.01 mg/kg s.c., 120 min after injection",1 ± 1 % MPE
same,"Antinociceptive response, tail-flick test","ICR mice; 0.1 mg/kg s.c., 5 min after injection",0 ± 0 % MPE
same,"Antinociceptive response, tail-flick test","ICR mice; 0.1 mg/kg s.c., 10 min after injection",3 ± 1 % MPE
same,"Antinociceptive response, tail-flick test","ICR mice; 0.1 mg/kg s.c., 15 min after injection",3 ± 1 % MPE
same,"Antinociceptive response, tail-flick test","ICR mice; 0.1 mg/kg s.c., 30 min after injection",6 ± 4 % MPE
same,"Antinociceptive response, tail-flick test","ICR mice; 0.1 mg/kg s.c., 60 min after injection",3 ± 2 % MPE
same,"Antinociceptive response, tail-flick test","ICR mice; 0.1 mg/kg s.c., 120 min after injection",5 ± 2 % MPE
same,"Antinociceptive response, tail-flick test","ICR mice; 0.5 mg/kg s.c., 5 min after injection",10 ± 4 % MPE
same,"Antinociceptive response, tail-flick test","ICR mice; 0.5 mg/kg s.c., 10 min after injection",4 ± 3 % MPE
same,"Antinociceptive response, tail-flick test","ICR mice; 0.5 mg/kg s.c., 15 min after injection",11 ± 4 % MPE
same,"Antinociceptive response, tail-flick test","ICR mice; 0.5 mg/kg s.c., 30 min after injection",7 ± 4 % MPE
same,"Antinociceptive response, tail-flick test","ICR mice; 0.5 mg/kg s.c., 60 min after injection",6 ± 3 % MPE
same,"Antinociceptive response, tail-flick test","ICR mice; 0.5 mg/kg s.c., 120 min after injection",7 ± 3 % MPE
same,"Effect on acute thermal antinociception, tail-flick test (in words)","ICR mice; 0.001-0.5 mg/kg s.c., 5-120 min, Dunnett's post hoc",no significant effects of dose at any of the observed time points
same,"Conditioned place preference, dose-response (in words)","[1]; C57BL/6J mice, 0.01, 0.05, 0.1, 0.5 or 1 mg/kg s.c.","significant 5IA induced-CPP at 0.05 and 0.1 mg/kg, but not at 0.01, 0.5, and 1 mg/kg"
same,"Conditioned place preference, α6 WT vs KO (in words)","[1]; α6 WT and KO mice, 0.05 mg/kg s.c.",no significant difference in 5IA-induced CPP between α6 WT and KO mice
same,Conditioned place preference (in words),"[1]; β2 KO mice, 0.05 mg/kg s.c.",significantly abolished in β2 KO mice
same,Conditioned place preference (in words),"[1]; β2 WT mice, 0.05 mg/kg s.c.",significant CPP in comparison to their vehicle counterparts
